Test results as given in ChEMBL document CHEMBL4814000, “Discovery of β-carboline-(phenylsulfonyl)furoxan hybrids as potential anti-breast cancer agents” (Bioorg Med Chem Lett, 2021).
Active and inactive are the calls of the source. No cut-off for these calls is given here.

Experiments:
[1] = tested on: MCF7; assay: Antiproliferative activity against human MCF7 cells assessed as reduction in cell viability incubated for 72 hrs by CCK-8 assay; assay type: functional, cell-based; settings: MCF7, 72 h
How it was run: (§1)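 CCK-8 viability assay on MCF-7 or MDA-MB-231 cells after 72 h compound exposure; IC50 taken as half inhibitory concentration, reported as mean ± SD of three independent experiments.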

[2] = tested on: MDA-MB-231; assay: Antiproliferative activity against human MDA-MB-231 cells assessed as reduction in cell viability incubated for 72 hrs by CCK-8 assay; assay type: functional, cell-based; settings: MDA-MB-231, 72 h; how it was run: as §1
[3] = Nitric oxide releasing activity assessed as amount of NO release measured up to 24 hrs by Griess assay; assay type: functional; settings: time hrs <=24
How it was run: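 Griess assay measuring NO released by compounds in vitro over time; values are averages of three independent experiments.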

Structure (SMILES)	IC50 [1] [µM]	IC50 [2] [µM]	Activity [3]
O=C(OCCOCCOc1no[n+]([O-])c1S(=O)(=O)c1ccccc1)c1cc2c(cn1)[nH]c1ccccc12	19	15.8	–
Cc1nc(C(=O)NCCOc2no[n+]([O-])c2S(=O)(=O)c2ccccc2)cc2c1[nH]c1ccccc12	4.96	3.84	–
O=C(OCC#CCOc1no[n+]([O-])c1S(=O)(=O)c1ccccc1)c1cc2c(cn1)[nH]c1ccccc12	5.27	5.89	–
COc1cccc2c1C(=O)c1c(O)c3c(c(O)c1C2=O)C[C@@](O)(C(=O)CO)C[C@@H]3O[C@H]1C[C@H](N)[C@H](O)[C@H](C)O1 [DOXORUBICIN]	–	2.86	–
O=C(OCCCCOc1no[n+]([O-])c1S(=O)(=O)c1ccccc1)c1cc2c(cn1)[nH]c1ccccc12	9.57	12.5	–
O=C(c1cc2c(cn1)[nH]c1ccccc12)N1CCN(CCOc2no[n+]([O-])c2S(=O)(=O)c2ccccc2)CC1	8.28	6.83	–
Cc1nc(C(=O)OCCCCCCOc2no[n+]([O-])c2S(=O)(=O)c2ccccc2)cc2c1[nH]c1ccccc12	6.85	5.75	–
COc1ccc(-c2nc(C(=O)OCC#CCOc3no[n+]([O-])c3S(=O)(=O)c3ccccc3)cc3c2[nH]c2ccccc23)cc1	2.35	1.16	–
COc1ccc(-c2nc(C(=O)OCCCOc3no[n+]([O-])c3S(=O)(=O)c3ccccc3)cc3c2[nH]c2ccccc23)cc1	3.49	2.86	–
Cc1nc(C(=O)NCCCOc2no[n+]([O-])c2S(=O)(=O)c2ccccc2)cc2c1[nH]c1ccccc12	2.97	1.62	–
Cc1nc(C(=O)N2CCN(CCOc3no[n+]([O-])c3S(=O)(=O)c3ccccc3)CC2)cc2c1[nH]c1ccccc12	3.29	3.47	–
COc1ccc(-c2nc(C(=O)O)cc3c2[nH]c2ccccc23)cc1	14.3	12.6	–
O=C(OCCCCCCOc1no[n+]([O-])c1S(=O)(=O)c1ccccc1)c1cc2c(cn1)[nH]c1ccccc12	13.7	8.87	–
COc1ccc(-c2nc(C(=O)NCC(C)Oc3no[n+]([O-])c3S(=O)(=O)c3ccccc3)cc3c2[nH]c2ccccc23)cc1 (centres undefined)	1.56	2.27	Active
COc1ccc(-c2nc(C(=O)OCCOCCOc3no[n+]([O-])c3S(=O)(=O)c3ccccc3)cc3c2[nH]c2ccccc23)cc1	3.92	2.53	–
CC(CNC(=O)c1cc2c(cn1)[nH]c1ccccc12)Oc1no[n+]([O-])c1S(=O)(=O)c1ccccc1 (centres undefined)	6.94	5.97	–
COc1ccc(-c2nc(C(=O)OCCOc3no[n+]([O-])c3S(=O)(=O)c3ccccc3)cc3c2[nH]c2ccccc23)cc1	4.8	3.59	Active
Cc1nc(C(=O)OCCCCOc2no[n+]([O-])c2S(=O)(=O)c2ccccc2)cc2c1[nH]c1ccccc12	4.28	4.54	–

Structure (SMILES)	IC50 [1] [µM]	IC50 [2] [µM]	Activity [3]
Cc1nc(C(=O)OCC#CCOc2no[n+]([O-])c2S(=O)(=O)c2ccccc2)cc2c1[nH]c1ccccc12	8.86	6.91	–
COc1ccc(-c2nc(C(=O)NCCOc3no[n+]([O-])c3S(=O)(=O)c3ccccc3)cc3c2[nH]c2ccccc23)cc1	1.45	0.87	Active
COc1ccc(-c2nc(C(=O)OCCCCCCOc3no[n+]([O-])c3S(=O)(=O)c3ccccc3)cc3c2[nH]c2ccccc23)cc1	5.36	2.98	Active
Cc1nc(C(=O)OCCOc2no[n+]([O-])c2S(=O)(=O)c2ccccc2)cc2c1[nH]c1ccccc12	4.58	7.46	–
O=S(=O)(c1ccccc1)c1no[n+]([O-])c1S(=O)(=O)c1ccccc1	3.92	4.84	–
COc1ccc(-c2nc(C(=O)N3CCN(CCOc4no[n+]([O-])c4S(=O)(=O)c4ccccc4)CC3)cc3c2[nH]c2ccccc23)cc1	1.33	0.92	Active
O=C(NCCOc1no[n+]([O-])c1S(=O)(=O)c1ccccc1)c1cc2c(cn1)[nH]c1ccccc12	7.53	6.75	–
O=C(NCCCOc1no[n+]([O-])c1S(=O)(=O)c1ccccc1)c1cc2c(cn1)[nH]c1ccccc12	4.64	7.5	–
O=C(O)c1cc2c(cn1)[nH]c1ccccc12	> 30	> 30	–
Cc1nc(C(=O)NCC(C)Oc2no[n+]([O-])c2S(=O)(=O)c2ccccc2)cc2c1[nH]c1ccccc12 (centres undefined)	3.8	2.2	–
Cc1nc(C(=O)OCCOCCOc2no[n+]([O-])c2S(=O)(=O)c2ccccc2)cc2c1[nH]c1ccccc12	5.89	7.67	–
Cc1nc(C(=O)OCCCOc2no[n+]([O-])c2S(=O)(=O)c2ccccc2)cc2c1[nH]c1ccccc12	4.88	2.24	–
Cc1nc(C(=O)O)cc2c1[nH]c1ccccc12 [HARMAN-3-CARBOXYLIC ACID]	19.2	22.6	–
O=C(OCCOc1no[n+]([O-])c1S(=O)(=O)c1ccccc1)c1cc2c(cn1)[nH]c1ccccc12	11.5	9.56	–
O=C(OCCCOc1no[n+]([O-])c1S(=O)(=O)c1ccccc1)c1cc2c(cn1)[nH]c1ccccc12	4.64	7.96	–
COc1ccc2c(c1)[nH]c1c(C)nccc12 [HARMINE]	16.9	21.9	–
COc1ccc(-c2nc(C(=O)OCCCCOc3no[n+]([O-])c3S(=O)(=O)c3ccccc3)cc3c2[nH]c2ccccc23)cc1	2.92	4.26	–
